Results reported in ChEMBL document CHEMBL3526004, “Interaction of silymarin flavonolignans with organic anion-transporting polypeptides” (Drug Metab Dispos, 2013).

Columns and labels:
[1] = target: T1, Solute carrier organic anion transporter family member 2B1 (Homo sapiens, UniProt O94956); assay: Inhibition of OATP2B1 (unknown origin) expressed in MDCK2 cells assessed as reduction of [3H]estrone-3-sulfate uptake at 10 uM after 3 mins by beta-counting; format: ADME, cell-based; conditions: mdck-ii, 0.05 h
T1 sequence (O94956 whole entry): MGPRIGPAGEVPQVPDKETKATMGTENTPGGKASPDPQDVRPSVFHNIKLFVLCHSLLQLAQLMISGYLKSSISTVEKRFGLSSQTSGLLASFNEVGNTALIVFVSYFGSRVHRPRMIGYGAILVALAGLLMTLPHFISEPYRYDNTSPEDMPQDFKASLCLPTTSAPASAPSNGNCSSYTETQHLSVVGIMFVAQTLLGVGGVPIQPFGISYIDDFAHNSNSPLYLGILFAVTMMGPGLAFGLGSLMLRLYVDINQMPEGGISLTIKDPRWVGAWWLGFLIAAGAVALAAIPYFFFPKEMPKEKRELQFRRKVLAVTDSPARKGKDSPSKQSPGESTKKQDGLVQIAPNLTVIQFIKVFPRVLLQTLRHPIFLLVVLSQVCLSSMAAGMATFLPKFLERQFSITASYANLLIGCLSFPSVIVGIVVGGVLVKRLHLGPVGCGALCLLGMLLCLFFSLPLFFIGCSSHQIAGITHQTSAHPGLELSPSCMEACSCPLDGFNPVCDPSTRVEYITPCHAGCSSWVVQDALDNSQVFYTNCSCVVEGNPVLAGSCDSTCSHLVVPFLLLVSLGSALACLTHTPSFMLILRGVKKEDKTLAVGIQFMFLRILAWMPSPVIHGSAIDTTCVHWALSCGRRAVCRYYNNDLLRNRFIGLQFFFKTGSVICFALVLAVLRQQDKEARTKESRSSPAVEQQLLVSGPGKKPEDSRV
Method in brief: (§1)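 Confluent cells were washed in PBS, then given 1 µM [3H]-E2 17G (OATP1B1, OATP1B3 HEK293) or 1 µM [3H]-E1S (OATP2B1 MDCKII) with 10 µM compound in HBSS pH 7.4 for 3 min at 37°C. Uptake into mock or parental cells was subtracted after protein normalization. Results are % vehicle, mean ± SD of at least three experiments in triplicate.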

[2] = target: T2, Solute carrier organic anion transporter family member 1B1 (Homo sapiens, UniProt Q9Y6L6); assay: Inhibition of OATP1B1 (unknown origin) expressed in HEK293 cells assessed as reduction of [3H]estradiol-17beta-glucuronide uptake at 10 uM after 3 mins by beta-counting; format: ADME, cell-based; conditions: hek293, 0.05 h; method in brief: as §1
T2 sequence (Q9Y6L6 whole entry): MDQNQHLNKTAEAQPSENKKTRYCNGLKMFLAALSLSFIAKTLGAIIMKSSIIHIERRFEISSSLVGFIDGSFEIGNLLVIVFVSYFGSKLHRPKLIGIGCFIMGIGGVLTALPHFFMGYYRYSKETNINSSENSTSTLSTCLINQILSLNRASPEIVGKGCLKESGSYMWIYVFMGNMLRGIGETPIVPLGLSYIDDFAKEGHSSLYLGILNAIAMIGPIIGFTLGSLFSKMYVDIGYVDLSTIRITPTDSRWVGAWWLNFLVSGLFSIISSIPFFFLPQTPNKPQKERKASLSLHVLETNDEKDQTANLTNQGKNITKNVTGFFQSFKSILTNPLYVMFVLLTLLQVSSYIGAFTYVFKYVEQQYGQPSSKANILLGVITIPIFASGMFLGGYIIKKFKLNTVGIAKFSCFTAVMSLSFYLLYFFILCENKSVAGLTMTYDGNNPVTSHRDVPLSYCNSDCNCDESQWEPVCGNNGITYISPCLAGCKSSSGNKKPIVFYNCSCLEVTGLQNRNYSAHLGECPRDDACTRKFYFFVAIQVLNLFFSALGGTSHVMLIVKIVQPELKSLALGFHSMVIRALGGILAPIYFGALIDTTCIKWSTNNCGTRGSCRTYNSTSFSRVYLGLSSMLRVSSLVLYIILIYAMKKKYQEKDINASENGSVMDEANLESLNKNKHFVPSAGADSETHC

[3] = target: T3, Solute carrier organic anion transporter family member 1B3 (Homo sapiens, UniProt Q9NPD5); assay: Inhibition of OATP1B3 (unknown origin) expressed in HEK293 cells assessed as reduction of [3H]estradiol-17beta-glucuronide uptake at 10 uM after 3 mins by beta-counting; format: ADME, cell-based; conditions: hek293, 0.05 h; method in brief: as §1
T3 sequence (Q9NPD5 whole entry): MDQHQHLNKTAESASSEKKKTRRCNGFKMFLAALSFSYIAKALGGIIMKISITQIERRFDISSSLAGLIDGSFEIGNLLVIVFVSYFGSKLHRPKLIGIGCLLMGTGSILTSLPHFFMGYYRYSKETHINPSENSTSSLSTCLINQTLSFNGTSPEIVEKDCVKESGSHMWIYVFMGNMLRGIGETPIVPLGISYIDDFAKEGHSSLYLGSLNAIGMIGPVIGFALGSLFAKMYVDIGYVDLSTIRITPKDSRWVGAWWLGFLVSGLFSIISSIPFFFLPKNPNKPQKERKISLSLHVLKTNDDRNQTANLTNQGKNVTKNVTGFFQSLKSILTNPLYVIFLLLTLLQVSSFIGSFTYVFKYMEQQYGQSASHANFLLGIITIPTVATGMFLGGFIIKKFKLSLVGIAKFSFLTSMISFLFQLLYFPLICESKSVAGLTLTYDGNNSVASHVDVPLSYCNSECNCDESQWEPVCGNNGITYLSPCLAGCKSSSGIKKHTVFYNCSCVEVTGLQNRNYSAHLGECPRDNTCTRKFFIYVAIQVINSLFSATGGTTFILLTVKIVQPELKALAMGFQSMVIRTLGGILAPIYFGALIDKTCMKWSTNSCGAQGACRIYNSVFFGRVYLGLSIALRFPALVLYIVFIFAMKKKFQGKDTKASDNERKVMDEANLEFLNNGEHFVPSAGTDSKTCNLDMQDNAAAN

[4] = target: T2, Solute carrier organic anion transporter family member 1B1; assay: Inhibition of OATP1B1 (unknown origin) expressed in HEK293 cells assessed as reduction of [3H]estradiol-17beta-glucuronide uptake after 3 mins by beta-counting; format: ADME, cell-based
Method in brief: (§2)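 Transfected HEK293 (G418) or MDCKII (hygromycin B) cells were co-incubated with 0-100 µM compound and [3H]-E2 17G (1 µM, 0.25 µCi/ml; OATP1B1, OATP1B3) or [3H]-E1S (1 µM; OATP2B1) in HBSS pH 7.4, 3 min at 37°C. OATP-negative uptake was subtracted, and results expressed as % vehicle. Two experiments were run in duplicate. IC50 came from non-linear dose-response fits.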

[5] = target: T3, Solute carrier organic anion transporter family member 1B3; assay: Inhibition of OATP1B3 (unknown origin) expressed in HEK293 cells assessed as reduction of [3H]estradiol-17beta-glucuronide uptake after 3 mins by beta-counting; format: ADME, cell-based; method in brief: as §2
[6] = target: T1, Solute carrier organic anion transporter family member 2B1; assay: Inhibition of OATP2B1 (unknown origin) expressed in MDCK2 cells assessed as reduction of [3H]estrone-3-sulfate uptake after 3 mins by beta-counting; format: ADME, cell-based, MDCK-II; method in brief: as §2

inhibition (INH) [1]	inhibition (INH) [2]	inhibition (INH) [3]	IC50 [4] [µM]	IC50 [5] [µM]	IC50 [6] [µM]	Compound
Active	Active					COc1cc([C@H]2Oc3ccc([C@H]4Oc5cc(O)cc(O)c5C(=O)[C@@H]4O)cc3O[C@@H]2CO)ccc1O [ISOSILYBIN A]
Active	Active	Active				COc1cc([C@@H]2Oc3ccc([C@H]4Oc5cc(O)cc(O)c5C(=O)[C@@H]4O)cc3O[C@H]2CO)ccc1O [ISOSILYBIN B]
Active	Not Active		9	36.4	3.6	COc1cc(C2Oc3c(O)cc([C@H]4Oc5cc(O)cc(O)c5C(=O)[C@@H]4O)cc3C2CO)ccc1O (stereo not given in full) [SILICRISTIN]
